{"source": "paper PMC5812400", "about": "(ESMO Open, 2018)", "tested_on": "adult patients with advanced non-haematological malignancies", "assay": "Safety and tolerability", "type": "in vivo, human", "how_it_was_run": "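Patients on milled oral capsules, fasted, in 28-day cycles. AEs and SAEs recorded from first dose through 30 days after last dose. Graded by NCI CTCAE v4.03 and coded to MedDRA v19.0. Relatedness to study drug judged by investigator.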", "data": [{"compound": "CC(C)n1nc(-c2ccc3oc(N)nc3c2)c2c(N)ncnc21", "note": "[TAK-228, Sapanisertib]", "values": [{"measurement": "AE resulting in TAK-228 discontinuation", "setting": "QD 3 mg (n=11)", "result": "0 n (%)"}, {"measurement": "Drug-related AE", "setting": "QD 3 mg (n=11)", "result": "10 (91) n (%)"}, {"measurement": "Drug-related AE: Abdominal pain", "setting": "QD 3 mg (n=11)", "result": "2 (18) n (%)"}, {"measurement": "Drug-related AE: Decreased appetite", "setting": "QD 3 mg (n=11)", "result": "3 (27) n (%)"}, {"measurement": "Drug-related AE: Diarrhoea", "setting": "QD 3 mg (n=11)", "result": "2 (18) n (%)"}, {"measurement": "Drug-related AE: Fatigue", "setting": "QD 3 mg (n=11)", "result": "6 (55) n (%)"}, {"measurement": "Drug-related AE: Hyperglycaemia", "setting": "QD 3 mg (n=11)", "result": "2 (18) n (%)"}, {"measurement": "Drug-related AE: Nausea", "setting": "QD 3 mg (n=11)", "result": "4 (36) n (%)"}, {"measurement": "Drug-related AE: Pruritus", "setting": "QD 3 mg (n=11)", "result": "4 (36) n (%)"}, {"measurement": "Drug-related AE: Rash", "setting": "QD 3 mg (n=11)", "result": "1 (9) n (%)"}, {"measurement": "Drug-related AE: Rash (maculopapular)", "setting": "QD 3 mg (n=11)", "result": "4 (36) n (%)"}, {"measurement": "Drug-related AE: Stomatitis", "setting": "QD 3 mg (n=11)", "result": "1 (9) n (%)"}, {"measurement": "Drug-related AE: Vomiting", "setting": "QD 3 mg (n=11)", "result": "1 (9) n (%)"}, {"measurement": "Drug-related SAE", "setting": "QD 3 mg (n=11)", "result": "0 n (%)"}, {"measurement": "Drug-related grade ≥3 AE", "setting": "QD 3 mg (n=11)", "result": "5 (46) n (%)"}, {"measurement": "Grade ≥3 AE", "setting": "QD 3 mg (n=11)", "result": "6 (55) n (%)"}, {"measurement": "Grade ≥3 AE: Abdominal pain", "setting": "QD 3 mg (n=11)", "result": "1 (9) n (%)"}, {"measurement": "Grade ≥3 AE: Anaemia", "setting": "QD 3 mg (n=11)", "result": "0 n (%)"}, {"measurement": "Grade ≥3 AE: Blood phosphorus decreased", "setting": "QD 3 mg (n=11)", "result": "1 (9) n (%)"}, {"measurement": "Grade ≥3 AE: Diarrhoea", "setting": "QD 3 mg (n=11)", "result": "1 (9) n (%)"}, {"measurement": "Grade ≥3 AE: Fatigue", "setting": "QD 3 mg (n=11)", "result": "0 n (%)"}, {"measurement": "Grade ≥3 AE: Hyperglycaemia", "setting": "QD 3 mg (n=11)", "result": "1 (9) n (%)"}, {"measurement": "Grade ≥3 AE: Hyponatraemia", "setting": "QD 3 mg (n=11)", "result": "1 (9) n (%)"}, {"measurement": "Grade ≥3 AE: Rash macular", "setting": "QD 3 mg (n=11)", "result": "1 (9) n (%)"}, {"measurement": "On-study deaths", "setting": "QD 3 mg (n=11)", "result": "0 n (%)"}, {"measurement": "SAE", "setting": "QD 3 mg (n=11)", "result": "3 (27) n (%)"}, {"measurement": "AE resulting in TAK-228 discontinuation", "setting": "QD 4 mg (n=6)", "result": "1 (17) n (%)"}, {"measurement": "Drug-related AE", "setting": "QD 4 mg (n=6)", "result": "6 (100) n (%)"}, {"measurement": "Drug-related AE: Abdominal pain", "setting": "QD 4 mg (n=6)", "result": "1 (17) n (%)"}, {"measurement": "Drug-related AE: Decreased appetite", "setting": "QD 4 mg (n=6)", "result": "2 (33) n (%)"}, {"measurement": "Drug-related AE: Diarrhoea", "setting": "QD 4 mg (n=6)", "result": "3 (50) n (%)"}, {"measurement": "Drug-related AE: Fatigue", "setting": "QD 4 mg (n=6)", "result": "4 (67) n (%)"}, {"measurement": "Drug-related AE: Hyperglycaemia", "setting": "QD 4 mg (n=6)", "result": "1 (17) n (%)"}, {"measurement": "Drug-related AE: Nausea", "setting": "QD 4 mg (n=6)", "result": "1 (17) n (%)"}, {"measurement": "Drug-related AE: Pruritus", "setting": "QD 4 mg (n=6)", "result": "3 (50) n (%)"}, {"measurement": "Drug-related AE: Rash", "setting": "QD 4 mg (n=6)", "result": "2 (33) n (%)"}, {"measurement": "Drug-related AE: Rash (maculopapular)", "setting": "QD 4 mg (n=6)", "result": "0 n (%)"}, {"measurement": "Drug-related AE: Stomatitis", "setting": "QD 4 mg (n=6)", "result": "2 (33) n (%)"}, {"measurement": "Drug-related AE: Vomiting", "setting": "QD 4 mg (n=6)", "result": "1 (17) n (%)"}, {"measurement": "Drug-related SAE", "setting": "QD 4 mg (n=6)", "result": "0 n (%)"}, {"measurement": "Drug-related grade ≥3 AE", "setting": "QD 4 mg (n=6)", "result": "5 (83) n (%)"}, {"measurement": "Grade ≥3 AE", "setting": "QD 4 mg (n=6)", "result": "6 (100) n (%)"}, {"measurement": "Grade ≥3 AE: Abdominal pain", "setting": "QD 4 mg (n=6)", "result": "0 n (%)"}, {"measurement": "Grade ≥3 AE: Anaemia", "setting": "QD 4 mg (n=6)", "result": "0 n (%)"}, {"measurement": "Grade ≥3 AE: Blood phosphorus decreased", "setting": "QD 4 mg (n=6)", "result": "0 n (%)"}, {"measurement": "Grade ≥3 AE: Diarrhoea", "setting": "QD 4 mg (n=6)", "result": "0 n (%)"}, {"measurement": "Grade ≥3 AE: Fatigue", "setting": "QD 4 mg (n=6)", "result": "2 (33) n (%)"}, {"measurement": "Grade ≥3 AE: Hyperglycaemia", "setting": "QD 4 mg (n=6)", "result": "1 (17) n (%)"}, {"measurement": "Grade ≥3 AE: Hyponatraemia", "setting": "QD 4 mg (n=6)", "result": "1 (17) n (%)"}, {"measurement": "Grade ≥3 AE: Rash macular", "setting": "QD 4 mg (n=6)", "result": "1 (17) n (%)"}, {"measurement": "On-study deaths", "setting": "QD 4 mg (n=6)", "result": "1 (17) n (%)"}, {"measurement": "SAE", "setting": "QD 4 mg (n=6)", "result": "2 (33) n (%)"}, {"measurement": "AE resulting in TAK-228 discontinuation", "setting": "QD Total (n=17)", "result": "1 (6) n (%)"}, {"measurement": "Drug-related AE", "setting": "QD Total (n=17)", "result": "16 (94) n (%)"}, {"measurement": "Drug-related AE: Abdominal pain", "setting": "QD Total (n=17)", "result": "3 (18) n (%)"}, {"measurement": "Drug-related AE: Decreased appetite", "setting": "QD Total (n=17)", "result": "5 (29) n (%)"}, {"measurement": "Drug-related AE: Diarrhoea", "setting": "QD Total (n=17)", "result": "5 (29) n (%)"}, {"measurement": "Drug-related AE: Fatigue", "setting": "QD Total (n=17)", "result": "10 (59) n (%)"}, {"measurement": "Drug-related AE: Hyperglycaemia", "setting": "QD Total (n=17)", "result": "3 (18) n (%)"}, {"measurement": "Drug-related AE: Nausea", "setting": "QD Total (n=17)", "result": "5 (29) n (%)"}, {"measurement": "Drug-related AE: Pruritus", "setting": "QD Total (n=17)", "result": "7 (41) n (%)"}, {"measurement": "Drug-related AE: Rash", "setting": "QD Total (n=17)", "result": "3 (18) n (%)"}, {"measurement": "Drug-related AE: Rash (maculopapular)", "setting": "QD Total (n=17)", "result": "4 (24) n (%)"}, {"measurement": "Drug-related AE: Stomatitis", "setting": "QD Total (n=17)", "result": "3 (18) n (%)"}, {"measurement": "Drug-related AE: Vomiting", "setting": "QD Total (n=17)", "result": "2 (12) n (%)"}, {"measurement": "Drug-related SAE", "setting": "QD Total (n=17)", "result": "0 n (%)"}, {"measurement": "Drug-related grade ≥3 AE", "setting": "QD Total (n=17)", "result": "10 (59) n (%)"}, {"measurement": "Grade ≥3 AE", "setting": "QD Total (n=17)", "result": "12 (71) n (%)"}, {"measurement": "Grade ≥3 AE: Abdominal pain", "setting": "QD Total (n=17)", "result": "1 (6) n (%)"}, {"measurement": "Grade ≥3 AE: Anaemia", "setting": "QD Total (n=17)", "result": "0 n (%)"}, {"measurement": "Grade ≥3 AE: Blood phosphorus decreased", "setting": "QD Total (n=17)", "result": "1 (6) n (%)"}, {"measurement": "Grade ≥3 AE: Diarrhoea", "setting": "QD Total (n=17)", "result": "1 (6) n (%)"}, {"measurement": "Grade ≥3 AE: Fatigue", "setting": "QD Total (n=17)", "result": "2 (12) n (%)"}, {"measurement": "Grade ≥3 AE: Hyperglycaemia", "setting": "QD Total (n=17)", "result": "2 (12) n (%)"}, {"measurement": "Grade ≥3 AE: Hyponatraemia", "setting": "QD Total (n=17)", "result": "2 (12) n (%)"}, {"measurement": "Grade ≥3 AE: Rash macular", "setting": "QD Total (n=17)", "result": "2 (12) n (%)"}, {"measurement": "On-study deaths", "setting": "QD Total (n=17)", "result": "1 (6) n (%)"}, {"measurement": "SAE", "setting": "QD Total (n=17)", "result": "5 (29) n (%)"}, {"measurement": "Asthaenic conditions, patients", "setting": "QD arm", "result": 59, "unit": "%"}, {"measurement": "Drug-related AE of any grade: decreased appetite", "setting": "QD arm", "result": 29, "unit": "%"}, {"measurement": "Drug-related AE of any grade: diarrhoea", "setting": "QD arm", "result": 29, "unit": "%"}, {"measurement": "Drug-related AE of any grade: fatigue", "setting": "QD arm", "result": 59, "unit": "%"}, {"measurement": "Drug-related AE of any grade: nausea", "setting": "QD arm", "result": 29, "unit": "%"}, {"measurement": "Drug-related AE of any grade: pruritus", "setting": "QD arm", "result": 41, "unit": "%"}, {"measurement": "Grade ≥3 AE: Fatigue", "setting": "QD arm", "result": 12, "unit": "%"}, {"measurement": "Grade ≥3 AE: Hyperglycaemia", "setting": "QD arm", "result": 12, "unit": "%"}, {"measurement": "Grade ≥3 AE: Hyponatraemia", "setting": "QD arm", "result": 12, "unit": "%"}, {"measurement": "Grade ≥3 AE: macular rash", "setting": "QD arm", "result": 12, "unit": "%"}, {"measurement": "SAEs, patients", "setting": "QD arm", "result": 29, "unit": "%"}, {"measurement": "Incidence of grade ≥3 drug-related AEs", "setting": "QD milled TAK-228", "result": 59, "unit": "%"}, {"measurement": "AE resulting in TAK-228 discontinuation", "setting": "QW 20 mg (n=7)", "result": "0 n (%)"}, {"measurement": "Drug-related AE", "setting": "QW 20 mg (n=7)", "result": "5 (71) n (%)"}, {"measurement": "Drug-related AE: Asthaenia", "setting": "QW 20 mg (n=7)", "result": "1 (14) n (%)"}, {"measurement": "Drug-related AE: Decreased appetite", "setting": "QW 20 mg (n=7)", "result": "1 (14) n (%)"}, {"measurement": "Drug-related AE: Dehydration", "setting": "QW 20 mg (n=7)", "result": "1 (14) n (%)"}, {"measurement": "Drug-related AE: Diarrhoea", "setting": "QW 20 mg (n=7)", "result": "4 (57) n (%)"}]}]}
